In brackets after ≈: the same amount, converted by molar mass. Activity calls are given as the source filed them. No cut-off for these calls is given here. Positions of bridges follow the written chain, without caps; N, C: chain ends. Residues, ends and D or L forms follow the SMILES beside them.
Key:
Salmonella typhimurium [1] = assay: Antibacterial activity against Salmonella typhimurium ATCC 14028 using 1 hr cathepsin B pre-treated compound followed by incubation for 16 to 18 hrs at pH 5 by broth microdilution method; assay type: functional, Salmonella enterica subsp. enterica serovar Typhimurium; conditions: Salmonella enterica
Outline: (§1)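 Cathepsin B (bovine spleen, 10 µg/mL) was added for 1 h at 37 °C, and the reaction was stopped with 9 volumes of MHB. MIC was then run by broth microdilution (5 × 10^5 CFU/mL, 16–18 h, 37 °C) in medium adjusted to pH 5.0.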

[2] = Drug uptake in mouse RAW264.7 using FITC-labeled compound at 5 uM incubated for 2 hrs by flow cytometry; assay type: ADME, cell-based; conditions: raw264.7, 2 h
Outline: (§2)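 Confluent RAW264.7 cells were resuspended in PBS and incubated at 37 °C with 5 µM FITC-labeled peptide. Samples taken at 0.5 h and 2 h were quenched with 0.4% Trypan blue for extracellular fluorescence. Uptake (percent internalized cells) was read by flow cytometry, with free FITC as negative control.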

Salmonella typhimurium [3] = assay: Antibacterial activity against Salmonella typhimurium ATCC 14028 infected in ICR mouse model of peritonitis assessed as reduction colony forming units in total peritoneal fluids at 1 umol/kg, ip dosed at 2 hrs post infection and measured after 10 hrs post dose; assay type: functional, Salmonella enterica subsp. enterica serovar Typhimurium
Outline: (§3)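 Six-week-old female ICR mice (six per group) received ip S. Typhimurium ATCC14028 (5 × 10^5 CFU, 0.5 mL). Peptide was given ip 2 h post-infection and mice were killed 10 h after treatment. Peritoneum was lavaged with 5 mL ice-cold PBS and total CFU counted. For intracellular CFU, pelleted cells were treated with 100 µg/mL gentamicin for 1 h at 37 °C, washed, lysed and plated. PBS served as negative control, ciprofloxacin as positive.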

Salmonella typhimurium [4] = assay: Antibacterial activity against Salmonella typhimurium ATCC 14028 using 1 hr cathepsin B pre-treated compound at pH 5 incubated for 16 to 18 hrs at by broth microdilution method; assay type: functional, Salmonella enterica subsp. enterica serovar Typhimurium; conditions: Salmonella enterica; outline: as §1
Salmonella typhimurium [5] = assay: Antibacterial activity against Salmonella typhimurium ATCC 14028 incubated for 16 to 18 hrs at pH 7.2 by broth microdilution method; assay type: functional, Salmonella enterica subsp. enterica serovar Typhimurium; conditions: Salmonella enterica
Outline: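 Broth microdilution in MH broth. S. Typhimurium ATCC14028 was grown overnight at 37 °C to semi-log phase, pelleted, and diluted to OD600 0.01; final inoculum was 5 × 10^5 CFU/mL. Plates were incubated 16–18 h at 37 °C. MIC is the lowest peptide concentration with no visible growth. Data are in duplicate from at least two independent experiments.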

Salmonella typhimurium [6] = assay: Antibacterial activity against Salmonella typhimurium ATCC 14028 infected in ICR mouse model of peritonitis assessed as reduction colony forming units in intracellular fluids at 1 umol/kg, ip dosed at 2 hrs post infection and measured after 10 hrs post dose; assay type: functional, Salmonella enterica subsp. enterica serovar Typhimurium; outline: as §3
Salmonella typhimurium [7] = assay: Antibacterial activity against Salmonella typhimurium ATCC 14028 infected in ICR mouse model of peritonitis assessed as reduction colony forming units in kidney at 1 to 2 umol/kg, ip dosed at 2 hrs post infection and measured after 10 hrs post dose; assay type: functional, Salmonella enterica subsp. enterica serovar Typhimurium
Outline: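 Female ICR mice, six weeks old (six per group), were infected ip with S. Typhimurium ATCC14028 (5 × 10^5 CFU, 0.5 mL). Peptide was given ip at 1, 1.5 or 2 µmol/kg 2 h post-infection. Mice were killed 10 h after treatment, and kidneys and spleens were homogenized in sterile PBS for CFU counts of translocated bacteria. PBS-treated mice served as negative control, ciprofloxacin-treated mice as positive.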

[8] = Induction of hemolysis in mouse RBC at 100 uM incubated for 1 hrs at 37 degC; assay type: cell-based, Erythrocyte; conditions: red blood cells (erythrocytes), read-out: Activity
Outline: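 Fresh mouse erythrocytes were washed three times in 0.9% NaCl, and an 8% suspension was incubated with peptide (2-fold dilutions, 100 to 0.3125 µM) for 1 h at 37 °C. Released hemoglobin was read at 540 nm. 1% Triton X-100 defined 100% lysis; polymyxin served as positive control and NaCl as negative.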

[9] = Drug uptake in mouse RAW264.7 using FITC-labeled compound at 5 uM incubated for 0.5 hrs by flow cytometry; assay type: ADME, cell-based; conditions: raw264.7, 0.5 h; outline: as §2
Salmonella typhimurium [10] = assay: Antibacterial activity against Salmonella typhimurium ATCC 14028 infected in ICR mouse model of peritonitis assessed as mouse survival at 1 umol/kg, ip dosed at 0.5 and 8 hrs post infection and measured daily for 7 days
[11] = Drug localisation in cytosol of mouse RAW264.7 using FITC-labeled compound at 5 uM incubated for 2 hrs by confocal microscopy; assay type: ADME, cell-based
Outline: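 RAW264.7 cells were plated for 18 h at 37 °C, then given 5 µM FITC or FITC-labeled peptide for 2 h. Nuclei were stained with Hoechst 33342 and membranes with FM 4-64 (each 5 µg/mL) for 30 min at 37 °C. Cells were PBS-washed and imaged by confocal fluorescence microscopy.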

Salmonella typhimurium [12] = assay: Bactericidal activity against 2 hrs-gentamicin pre-exposed Salmonella typhimurium ATCC 14028 assessed as effect on bacterial re-growth at 10 uM measured within 6 hrs; assay type: functional, organism-based; conditions: Salmonella enterica subsp. enterica serovar Typhimurium
Outline: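 RAW264.7 cells in DMEM/10% FBS were infected with S. Typhimurium ATCC14028 at MOI 10 for 1 h, then given 100 µg/mL gentamicin for 2 h at 37 °C and washed. Cells were treated with 10 µM agent for 1, 3, 6, 9 and 12 h, lysed with 0.1% Triton X-100, and surviving intracellular bacteria were serially diluted and plated for CFU.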

[13] = Cytotoxicity in mouse RAW264.7 assessed as cell survival at 100 uM incubated for 8 hrs by MTT assay; assay type: cell-based; conditions: RAW264.7 cells, read-out: Survival
Outline: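 RAW264.7 cells seeded at 2.5 × 10^4 cells/well, cultured 24 h, then exposed for 8 h to 2-fold dilutions from 100 to 0.625 µM. MTT at 5 mg/mL added for 4 h, formazan dissolved in DMSO, absorbance read at 570 nm. Untreated cells served as control. Samples run in triplicate.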

CC(C)[C@@H]1NC(=O)CNC(=O)[C@H](CC(N)=O)NC(=O)[C@H](CCCNC(=N)N)NC(=O)[C@H](Cc2ccc(O)cc2)NC(=O)[C@H](C(C)C)NC(=O)[C@@H](NC(=O)[C@@H](NC(=O)[C@H](CC(N)=O)NC(=O)[C@H](Cc2c[nH]c3ccccc23)NC(=O)[C@H](C)NC(=O)[C@H](Cc2ccccc2)NC(=O)CN)C(C)C)CSSC[C@@H](C(=O)N[C@@H](Cc2cnc[nH]2)C(=O)N[C@@H](CCCNC(=N)N)C(=O)N[C@@H](CCCNC(=N)N)C(=O)N[C@@H](C)C(=O)N[C@@H](CC(N)=O)C(=O)O)NC(=O)[C@H](C(C)C)NC(=O)[C@H](CCCNC(=N)N)NC1=O (H-GFAWNVCVYRNGVRVCHRRAN-OH; disulfide 7-16)
MIC (Salmonella typhimurium [1]): 13 µM (≈ 32.1 µg/mL)
Drug uptake [2]: 71.9%
Activity (Salmonella typhimurium [3]): 1.01 log10CFU
MIC (Salmonella typhimurium [4]): 1.62 µM (≈ 4.01 µg/mL)
MIC (Salmonella typhimurium [5]): 0.81 µM (≈ 2.01 µg/mL)
Activity (Salmonella typhimurium [6]): 0.43 log10CFU
Activity (Salmonella typhimurium [7]): 0.6 log10CFU
hemolysis at 1 h, 100 µM [8]: 2.06%
Drug uptake [9]: 28.7%
Activity (Salmonella typhimurium [10]): 33.4%
Drug uptake [11]: Not Active
Activity (Salmonella typhimurium [12]): inactive
viability at 8 h, 100 µM [13]: 94.6%

O=C(O)c1cn(C2CC2)c2cc(N3CCNCC3)c(F)cc2c1=O [CIPROFLOXACIN]
Activity (Salmonella typhimurium [10]): 100%

Source: ChEMBL document CHEMBL4196141, “Improved Antibacterial Activity of the Marine Peptide N6 against Intracellular Salmonella Typhimurium by Conjugating with the Cell-Penetrating Peptide Tat11 via a Cleavable Linker” (J Med Chem, 2018)
